From ChEMBL document CHEMBL2057168, “(1aR,5aR)1a,3,5,5a-Tetrahydro-1H-2,3-diaza-cyclopropa[a]pentalene-4-carboxylic acid (MK-1903): a potent GPR109a agonist that lowers free fatty acids in humans” (J Med Chem, 2012)
The source made the active and inactive calls. No cut-off for these calls is given here.

Columns and labels:
[1] = Volume of distribution in rhesus monkey; format: ADME, organism-based, Macaca mulatta; conditions: in vivo
Homo sapiens [2] = assay: Antidyslipedic activity in human assessed as decrease in free fatty acid level at 50 to 200 mg, po administered as a single dose measured after 1 to 2 hrs relative to placebo control; format: functional; design: scale not given: the % may be the effect or the level left
Homo sapiens [3] = assay: Antidyslipedic activity in human assessed as decrease in free fatty acid level at 50 to 200 mg, po administered as a single dose measured after 8 hrs relative to placebo control; format: functional, organism-based
[4] = AUC (0 to 12 hrs) in human at 50 mg, po BID administered on day 1 followed by 2-day wash out period after which dosing continued up to day 11 measured on day 4; format: ADME, organism-based; design: time < 12 hr, dose 50 mg, route oral; conditions: plasma
How it was run: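 Double-blind, placebo-controlled, randomized dose-escalation study in healthy male volunteers, six cohorts of eight (six active, two placebo). Oral dose on day 1, two-day washout, then dosing days 4–11; the 200 mg qd cohort was titrated over days 1–4. Venous blood taken predose and at 0.5–12 h on days 1, 4 and 11; plasma drug measured. τ 12 h (bid), 24 h (qd), 8 h (tid), 6 h (qid).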

Homo sapiens [5] = assay: Toxicity in human assessed as occurrence of flushing administered as single dose; format: organism-based; conditions: in vivo
How it was run: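 Healthy volunteers scored subject-reported flushing with a flushing symptoms questionnaire after single oral doses and during repeat divided daily dosing.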

[6] = Cmax in human at 50 mg, po BID administered on day 1 followed by 2-day wash out period after which dosing continued up to day 11 measured on day 1; format: ADME, organism-based; design: dose 50 mg, route oral; conditions: in vivo
How it was run: (§1)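 Healthy male volunteers took part in a double-blind, randomized, placebo-controlled dose-escalation study, with cohorts of 8 (6 on drug, 2 on placebo). Each subject got an oral dose on day 1, then a 2-day washout, then dosing on days 4–11. The 200 mg qd group was titrated over days 1–4. Venous plasma was sampled predose and 0.5–12 h postdose on days 1, 4 and 11, and predose on days 5–10 for troughs.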

Homo sapiens [7] = assay: Cmin in human at 50 mg, po BID administered on day 1 followed by 2-day wash out period after which dosing continued up to day 11 measured on day 1 at 12 hrs; format: ADME, organism-based; conditions: in vivo, BLD = below limit of detection; how it was run: as §1
[8] = Cmin in human at 100 mg, po BID administered on day 1 followed by 2-day wash out period after which dosing continued up to day 11 measured on day 11 at 12 hrs; format: ADME, organism-based; conditions: in vivo, read-out: Cmin
How it was run: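 Healthy male volunteers, double-blind placebo-controlled randomized dose escalation; cohorts of eight (six active, two placebo). Oral dose on day 1, two-day washout, then dosing days 4–11. Venous blood predose and 0.5, 1, 1.5, 2, 4, 6, 8, 10, 12 h postdose on days 1, 4 and 11 for plasma drug; dosing interval (τ) 12 h for BID, 8 h for TID; Ctrough taken at end of interval.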

[9] = Cmin in human at 175 mg, po QID administered on day 1 followed by 2-days wash out period after which dosing continued up to day 11 measured on day 4 at 6 hrs; format: ADME, organism-based; conditions: in vivo, read-out: Cmin; how it was run: as §1
[10] = Cmin in human at 175 mg, po QID administered on day 1 followed by 2-days wash out period after which dosing continued up to day 11 measured on day 11 at 6 hrs; format: ADME, organism-based; conditions: in vivo, read-out: Cmin; how it was run: as §1
[11] = Tmax in human at 50 mg, po BID administered on day 1 followed by 2-day wash out period after which dosing continued up to day 11 measured on day 4; format: ADME, organism-based; conditions: in vivo
How it was run: (§2)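 Double-blind, placebo-controlled, randomized multiple oral dose study in healthy male volunteers (cohorts of eight; six active, two placebo). Dose given on day 1, then a two-day washout, then dosing days 4–11; for the QD arm, subjects were titrated over days 1–4. Venous plasma sampled predose and 0.5, 1, 1.5, 2, 4, 6, 8, 10, 12 h postdose on days 1, 4 and 11. Tmax reported as median (min–max).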

[12] = Tmax in human at 150 mg, po TID administered on day 1 followed by 2-days wash out period after which dosing continued up to day 11 measured on day 4; format: ADME, organism-based; conditions: in vivo; how it was run: as §2

Q: Which results are given for `O=C(O)c1n[nH]c2c1C[C@H]1C[C@@H]21`?
A: Vd [1]: 0.21 L/kg; Activity (Homo sapiens [2]): 90%; Activity (Homo sapiens [3]): inactive; AUC at 12 h [4]: 0.0261 µM·h; Activity (Homo sapiens [5]): Dose-dependent effect; Cmax [6]: 12.3 nM; Cmin (Homo sapiens [7]): BLD; concentration at 12 h [8]: 0.104 nM; concentration at 6 h [9]: 2.92 nM; concentration at 6 h [10]: 2.86 nM; Tmax [11]: 75 min; Tmax [12]: 30 min
